From article PMC6800648 (Cell chemical biology, 2019) come the findings set out here.

Numbered stars: 1 amine (or outer) side, 2 acyl side, 3 side chain; on linkers, the order of the positions; unused ones are H or OH. Square brackets hold non-standard residues; d marks the D form. Peptide text beside a SMILES is read from it. * marks the point of attachment. NH(CH2CH2O)11C2H4NHBiotinyl = O=C(CCCC[C@@H]1SC[C@@H]2NC(=O)N[C@@H]21)NCCOCCOCCOCCOCCOCCOCCOCCOCCOCCOCCOCCN*; Lys(Me,2-norbornyl) = CN(CCCC[C@H](N)C(=O)O)C1CC2CCC1C2; X10 = CN(CCCC[C@H](N[*:1])C(=O)[*:2])C1C2CC3CC(C2)CC1C3; Benzoyl(4-tBu) = CC(C)(C)c1ccc(C(=O)*)cc1; Lys(Et2) = CCN(CC)CCCC[C@H](N)C(=O)O

For data set [1], the system named is 120 purified Kme reader domains. The experiment in a line: Chromatin-associated domain array. The class given is binding. Particulars: biotinylated ligand, fluorescently tagged streptavidin visualization.
Another data set concerns canonical PRC1 complex. The experiment in a line: Chemiprecipitation. The class given is binding, human. Particulars: PC3 cell lysates, western blot. An outline of the steps: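 PC3 cells in DMEM/F12 plus 10% FBS were grown to 80–90% confluency, trypsinised, PBS-washed twice, and lysed fresh or after flash freezing. Lysates were pulled down with biotinylated test compounds. Beads were boiled in Laemmli buffer at 95 °C for 3 min, with 1% input. Proteins were separated by SDS-PAGE and blotted to PVDF. Primary antibody overnight at 4°C; infrared secondaries (1:10,000).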
(In western blotting, separated proteins are transferred to a membrane and probed.)

The next data set addresses T1, CBX7 (Mus musculus, UniProt Q8VDS3).
T1 sequence (Q8VDS3 2-69 limits assumed): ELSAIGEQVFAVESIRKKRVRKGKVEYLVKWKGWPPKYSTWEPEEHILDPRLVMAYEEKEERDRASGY
Kind of data set: Polycomb in-vivo Assay. It counts as cell-based.

Data set [2] can be described thus: Solubility observed in the Polycomb in-vivo Assay. Particulars: above 30 mM in the Polycomb in-vivo Assay.
The target in data set [3] is T2, CDYL2 chromodomain (residues 1–75 of NP_689555) (UniProt Q8N8U2 1-75).
T2 sequence (looked up): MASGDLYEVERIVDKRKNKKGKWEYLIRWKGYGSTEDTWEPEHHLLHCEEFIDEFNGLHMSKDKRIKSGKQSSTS
The experiment in a line: ITC. (In general: Isothermal titration calorimetry measures the heat released or taken up as one component is titrated into another.)

The target in data set [4] is T3, CBX2 chromodomain (residues 9–66 of NP_005180) (UniProt Q14781-1 9-66).
T3 sequence (looked up): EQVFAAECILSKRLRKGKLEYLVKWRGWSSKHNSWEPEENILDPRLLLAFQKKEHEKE
Kind of data set: ITC.

For data set [5], the target named is T4, CBX6 chromodomain (residues 8–65 of NP_055107) (UniProt O95503 8-65).
T4 sequence (looked up): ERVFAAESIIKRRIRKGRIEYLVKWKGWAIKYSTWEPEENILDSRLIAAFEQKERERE
Kind of data set: ITC.

The next data set concerns the target CBX7 chromodomain (UniProt O95931 8-62). Kind of data set: fluorescence polarization. A general note: In fluorescence polarisation assays a small probe gives low polarisation when free and higher when bound to something large.

`CCN(CC)CCCC[C@H](NC(=O)[C@H](CC(C)C)NC(=O)[C@H](C)NC(=O)[C@H](Cc1ccccc1)NC(=O)c1ccc(C(C)(C)C)cc1)C(=O)N[C@@H](CO)C(=O)NCCOCCOCCOCCOCCOCCOCCOCCOCCOCCOCCOCCNC(=O)CCCC[C@@H]1SC[C@@H]2NC(=O)N[C@@H]21` [UNC4195, 4-(tert-butyl)-N-((2S,5S,8S,11S,14S)-11-(4-(diethylamino)butyl)-14-(hydroxymethyl)-8-isobutyl-5-methyl-3,6,9,12,15,53-hexaoxo-57-((3aS,4S,6aR)-2-oxohexahydro-1H-thieno[3,4-d]imidazol-4-yl)-1-phenyl-19,22,25,28,31,34,37,40,43,46,49-undecaoxa-4,7,10,13,16,52-hexaazaheptapentacontan-2-yl)benzamide, reference compound] ({Benzoyl(4-tBu)}-FAL[Lys(Et2)]S-{NH(CH2CH2O)11C2H4NHBiotinyl}): in data set [1], the “selectivity profile on CADOR microarray” value is “binding interactions were only detected for all five Polycomb CBX chromodomains and a small subset of CDY chromodomains”. Moreover, the “pulldown of canonical PRC1 components (CBX4, CBX7, CBX8, RING1B, BMI1)” value with canonical PRC1 complex was “we detected pulldown of CBX4, CBX7, CBX8, RING1B, and BMI1”.
In general, EC50 refers to the midpoint of the concentration-response curve. A high value points to lower potency in that assay. Take `COC(=O)[C@H](CO)NC(=O)[C@H](CCCCN(C)C1C2CC3CC(C2)CC1C3)NC(=O)[C@H](CC(C)C)NC(=O)[C@H](C)NC(=O)[C@H](Cc1ccccc1)NC(=O)c1ccc(C(C)(C)C)cc1` (stereo partly drawn) [UNC6373, methyl N^6-((1S,3S,5S,7S)-adamantan-2-yl)-N^2-(4-(tert-butyl)benzoyl)-L-phenylalanyl-L-alanyl-L-leucyl-N^6-methyl-L-lysyl-L-serinate] ({Benzoyl(4-tBu)}-FAL[X10]S-OMe): it took 1.02 ± 0.175 µM to reach a half-maximal effect on CBX7 (EC50). Also, in data set [2], the “solubility in this assay” value is on record as “markedly poor solubility”.
In the case of `CC(C)C[C@H](NC(=O)[C@H](C)NC(=O)[C@H](Cc1ccccc1)NC(=O)c1ccc(C(C)(C)C)cc1)C(=O)N[C@@H](CCCCN(C)C1CC2CCC1C2)C(=O)N[C@@H](CO)C(=O)NCCOCCOCCOCCOCCOCCOCCOCCOCCOCCOCCOCCNC(=O)CCCC[C@@H]1SC[C@@H]2NC(=O)N[C@@H]21` (stereo partly drawn) [UNC5355, N-((2S,5S,8S,11S,14S)-11-(4-(bicyclo[2.2.1]heptan-2-yl(methyl)amino)butyl)-14-(hydroxymethyl)-8-isobutyl-5-methyl-3,6,9,12,15,53-hexaoxo-57-((3aS,4S,6aR)-2-oxohexahydro-1H-thieno[3,4-d]imidazol-4-yl)-1-phenyl-19,22,25,28,31,34,37,40,43,46,49-undecaoxa-4,7,10,13,16,52-hexaazaheptapentacontan-2-yl)-4-(tert-butyl)benzamide] ({Benzoyl(4-tBu)}-FAL[Lys(Me,2-norbornyl)]S-{NH(CH2CH2O)11C2H4NHBiotinyl}), the “selectivity profile on CADOR microarray” value in data set [1] was “binding interactions were only detected for all five Polycomb CBX chromodomains and a small subset of CDY chromodomains”. Moreover, in the data set on canonical PRC1 complex, the “pulldown of CBX2 and CBX6” value is “not detected”; the “pulldown of canonical PRC1 components (CBX4, CBX7, CBX8, RING1B, BMI1)” value was “all five components previously mentioned were similarly pulled down”.

B1: UNC4976 (peptide)
peptide: FALKS
modifications: N-terminal 4-(tert-butyl)benzoyl cap on Phe1; Lys4 is N6-(bicyclo[2.2.1]heptan-2-yl)-N6-methyl-L-lysine (N6-methyl-N6-norbornyl lysine); C-terminal methyl ester on Ser5
For B1, the “fold selectivity for CBX4/7 over CDYL2” value in data set [3] was 8 fold. Further, the “fold selectivity for CBX4/7 over CBX2” value in data set [4] worked out at 28 fold. Further, the “fold selectivity for CBX4/7 over CBX6” value in data set [5] came out at 9 fold.
Regarding UGGAGUUGCGUUCCA (structured_RNA) [FAM-ANRIL-RNA (ANRIL Loop C) FP probe], in the data set with CBX7 chromodomain, the binding signal was 4 fold affinity (alpha).
